Measurements: the M2OR odorant receptor database

Assays:
Details in all cases: stereoisomer not certain
[1] = biological target: T1, UniProt Q8VGL0
T1 sequence (whole entry): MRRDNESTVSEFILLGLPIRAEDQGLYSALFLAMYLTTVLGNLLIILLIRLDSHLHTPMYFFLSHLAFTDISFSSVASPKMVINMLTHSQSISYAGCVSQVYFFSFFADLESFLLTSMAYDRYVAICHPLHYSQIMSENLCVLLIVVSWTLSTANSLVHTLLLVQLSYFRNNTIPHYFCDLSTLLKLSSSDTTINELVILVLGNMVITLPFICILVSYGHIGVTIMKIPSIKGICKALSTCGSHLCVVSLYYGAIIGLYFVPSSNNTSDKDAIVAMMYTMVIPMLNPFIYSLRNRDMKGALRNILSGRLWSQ
In short: (§1)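 Transient luciferase assays in mammalian cell lines were common, though methods varied by source. The values come from published papers and their supplementary material, with extra details from the original authors when needed. Responsive refers to a measured signal the original authors judged statistically different from baseline, and non-responsive (inactive) to the remainder.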

[2] = biological target: T2, UniProt Q8VGU3
T2 sequence (whole entry): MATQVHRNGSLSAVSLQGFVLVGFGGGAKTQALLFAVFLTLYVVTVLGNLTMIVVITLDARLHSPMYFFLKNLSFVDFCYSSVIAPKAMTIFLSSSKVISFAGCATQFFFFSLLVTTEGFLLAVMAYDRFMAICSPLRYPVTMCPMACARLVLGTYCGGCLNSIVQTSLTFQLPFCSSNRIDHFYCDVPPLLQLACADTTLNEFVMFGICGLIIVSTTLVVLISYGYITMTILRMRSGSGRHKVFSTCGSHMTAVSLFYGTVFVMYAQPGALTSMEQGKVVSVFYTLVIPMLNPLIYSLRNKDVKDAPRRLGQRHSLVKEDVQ
In short: as §1

[3] = biological target: T3, UniProt Q8VGV7
T3 sequence (whole entry): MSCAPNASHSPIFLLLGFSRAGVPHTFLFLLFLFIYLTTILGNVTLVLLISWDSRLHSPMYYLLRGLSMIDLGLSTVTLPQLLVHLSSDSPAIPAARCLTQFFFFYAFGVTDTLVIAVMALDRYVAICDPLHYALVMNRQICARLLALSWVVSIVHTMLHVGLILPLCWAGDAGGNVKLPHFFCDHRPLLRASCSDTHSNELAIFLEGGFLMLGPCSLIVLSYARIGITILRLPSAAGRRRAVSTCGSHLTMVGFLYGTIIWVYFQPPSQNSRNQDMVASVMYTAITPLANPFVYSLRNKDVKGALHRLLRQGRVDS
In short: as §1

[4] = biological target: T4, UniProt Q8VGX3
T4 sequence (whole entry): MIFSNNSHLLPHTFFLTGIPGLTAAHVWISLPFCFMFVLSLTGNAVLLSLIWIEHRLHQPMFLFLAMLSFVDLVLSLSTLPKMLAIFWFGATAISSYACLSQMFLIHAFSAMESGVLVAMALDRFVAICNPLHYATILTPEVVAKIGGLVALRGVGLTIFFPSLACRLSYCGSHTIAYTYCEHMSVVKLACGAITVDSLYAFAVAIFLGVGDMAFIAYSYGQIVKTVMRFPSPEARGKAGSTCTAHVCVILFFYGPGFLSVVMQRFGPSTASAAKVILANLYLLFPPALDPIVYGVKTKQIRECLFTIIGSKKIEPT
In short: as §1

[5] = biological target: T5, UniProt Q8VGX5
T5 sequence (whole entry): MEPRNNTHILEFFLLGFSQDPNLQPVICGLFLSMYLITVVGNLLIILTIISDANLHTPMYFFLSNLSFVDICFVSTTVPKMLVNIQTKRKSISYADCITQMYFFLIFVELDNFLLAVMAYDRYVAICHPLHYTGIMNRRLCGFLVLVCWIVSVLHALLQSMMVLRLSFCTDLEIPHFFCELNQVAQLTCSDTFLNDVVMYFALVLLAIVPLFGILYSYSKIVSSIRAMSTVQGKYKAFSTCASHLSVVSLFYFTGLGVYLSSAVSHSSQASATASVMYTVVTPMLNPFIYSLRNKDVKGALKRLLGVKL
In short: as §1

[6] = biological target: T6, UniProt Q8VGZ2
T6 sequence (whole entry): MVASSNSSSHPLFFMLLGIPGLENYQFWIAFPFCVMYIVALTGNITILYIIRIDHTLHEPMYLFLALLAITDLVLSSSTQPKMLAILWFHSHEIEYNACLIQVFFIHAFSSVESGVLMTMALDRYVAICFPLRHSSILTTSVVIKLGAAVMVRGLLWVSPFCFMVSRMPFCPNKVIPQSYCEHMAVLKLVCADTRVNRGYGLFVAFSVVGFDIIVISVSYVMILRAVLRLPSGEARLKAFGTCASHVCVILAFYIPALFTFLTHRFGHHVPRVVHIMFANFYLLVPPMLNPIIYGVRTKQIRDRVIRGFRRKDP
In short: as §1

[7] = biological target: T7, UniProt Q8VGZ7
T7 sequence (whole entry): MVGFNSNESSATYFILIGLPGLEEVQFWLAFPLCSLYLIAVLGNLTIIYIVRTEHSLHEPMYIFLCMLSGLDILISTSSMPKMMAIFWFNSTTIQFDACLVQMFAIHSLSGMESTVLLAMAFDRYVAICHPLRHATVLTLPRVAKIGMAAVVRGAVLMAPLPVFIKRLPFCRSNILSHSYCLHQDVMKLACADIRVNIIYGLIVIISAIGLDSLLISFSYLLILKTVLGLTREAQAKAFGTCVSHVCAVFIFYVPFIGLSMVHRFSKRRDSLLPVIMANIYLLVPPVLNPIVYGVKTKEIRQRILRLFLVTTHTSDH
In short: as §1

[8] = biological target: T8, UniProt Q8VH16
T8 sequence (whole entry): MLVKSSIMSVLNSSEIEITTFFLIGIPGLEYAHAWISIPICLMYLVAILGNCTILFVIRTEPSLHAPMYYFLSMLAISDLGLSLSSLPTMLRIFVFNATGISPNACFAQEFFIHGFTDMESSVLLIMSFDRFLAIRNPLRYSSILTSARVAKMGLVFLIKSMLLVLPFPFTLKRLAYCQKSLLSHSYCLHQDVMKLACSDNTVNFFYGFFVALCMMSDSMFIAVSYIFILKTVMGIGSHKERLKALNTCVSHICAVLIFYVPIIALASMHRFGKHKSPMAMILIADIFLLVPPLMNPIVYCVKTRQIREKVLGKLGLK
In short: as §1

[9] = biological target: T9, UniProt Q8VH20
T9 sequence (whole entry): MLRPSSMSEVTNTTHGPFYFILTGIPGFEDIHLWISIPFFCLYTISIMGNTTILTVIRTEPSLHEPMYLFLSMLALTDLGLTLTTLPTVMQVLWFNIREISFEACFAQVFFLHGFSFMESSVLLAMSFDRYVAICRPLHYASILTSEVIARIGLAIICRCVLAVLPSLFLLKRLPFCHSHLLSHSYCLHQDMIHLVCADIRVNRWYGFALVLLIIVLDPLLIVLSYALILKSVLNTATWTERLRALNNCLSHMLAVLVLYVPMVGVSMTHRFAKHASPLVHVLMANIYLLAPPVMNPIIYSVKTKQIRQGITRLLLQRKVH
In short: as §1
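Also: active if original authors judged signal statistically different from baseline.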

CSSC
odorant receptor agonist call [1]: inactive
odorant receptor agonist call [2]: inactive
odorant receptor agonist call [3]: inactive
odorant receptor agonist call [4]: inactive
odorant receptor agonist call [5]: inactive
odorant receptor agonist call [6]: inactive
odorant receptor agonist call [7]: inactive
odorant receptor agonist call [8]: inactive
odorant receptor agonist call [9]: inactive

CC(C=O)Cc1ccc2c(c1)OCO2 (stereo not drawn)
odorant receptor agonist call [1]: inactive
odorant receptor agonist call [2]: inactive
odorant receptor agonist call [3]: inactive
odorant receptor agonist call [4]: inactive
odorant receptor agonist call [5]: active
odorant receptor agonist call [6]: inactive
odorant receptor agonist call [7]: inactive
odorant receptor agonist call [8]: inactive
odorant receptor agonist call [9]: inactive
